Bioassay records: PubChem BioAssay, Broad Institute
T cruzi intra: intracellular Trypanosoma cruzi inhibition. intracellular Trypanosoma cruzi in host cells, plate reader. activity score (inhibition), % at 5.01 µM. 22,000 compounds, 4.9% hits. AID 651903; in the data active = activity score above about 55%;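 also: parasites and compound incubated about four days before reading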
YB-1 expr inh: YB-1 expression inhibition. U2OS, qRT-PCR YB-1 vs CDIP delta delta Cp, 16 h; hits give high values; zero = DMSO, each unit about twofold. delta delta Cp (YB-1 minus CDIP) (no concentration beside the values). 30,000 compounds, 0.37% hits. AID 434959;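 active = delta delta Cp rounded down to an integer at or above 3, about 3 SD of DMSO wells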;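 also: higher means less YB-1 transcript or more CDIP transcript relative to DMSO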
INS-1E ATP HTS: INS-1E beta cell protection from cytokine death; AID 488910; 20,000 compounds, 0.1% hits; INS-1E cytokine-induced death, ATP luminescence, 48 h; normalised: neutral wells 0, positive control 100; protection from cytokine-induced ATP loss, % at 10 µM;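 active = mean replicate protection from cytokine-induced ATP loss at least 50% and at least 75% of replicates each reaching 50%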
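Assay system – rat INS-1E insulinoma cell line · Quantity – 8000 cells per well · Buffer or medium – RPMI without phenol red, 5% FBS · Schedule – 48 h co-treatment, 10 min post-lysis read · Technique – luminescent ATP assay (CellTiter-Glo)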
A number is an active result; . = inactive; / = no result shown. Only a selection was taken, and hits are over-represented in it overall.

SMILES	T cruzi intra	YB-1 expr inh	INS-1E ATP HTS
C[C@@H]1CN([C@H](C)CO)C(=O)c2cccc(NC(=O)Nc3cccc4ccccc34)c2O[C@@H]1CN(C)Cc1ccc(Cl)c(Cl)c1	.	.	.
COc1ccc(C(=O)n2nc3c(c2-c2ccc(OC)cc2)COC(C)(C)C3)cc1	/	.	/
COC(=O)C1=C(C)NC(C)=C(C(=O)OC)C1C	/	.	/
CCN(CC)C(=S)C(=O)Nc1cc(C(F)(F)F)cc(C(F)(F)F)c1	/	.	/
c1ccc(-c2nnc(-c3cccc4ccccc34)o2)cc1	/	.	/
C[C@@H]1CN([C@@H](C)CO)C(=O)Cc2cc(NC(=O)c3ccncc3)ccc2O[C@@H]1CN(C)Cc1ccc(C(=O)Nc2ccccc2N)cc1	.	.	.
Cn1c2c(c(=O)n(C)c1=O)CN(C1CCCC1)CN2	/	4	/
CCSC1=C(C#N)C(c2cccs2)C(C(=O)Nc2ccccc2)=C(C)N1 (centres undefined)	/	.	/
C[C@H]1CN([C@@H](C)CO)C(=O)Cc2cc(NC(=O)Nc3ccc(C(F)(F)F)cc3)ccc2O[C@@H]1CN(C)Cc1ccc(C(=O)O)cc1	.	.	.
C[C@@H]1CN([C@H](C)CO)C(=O)c2cccc(NC(=O)Nc3cccc4ccccc34)c2O[C@H]1CN(C)C(=O)NC1CCCCC1	.	.	.
O=C1Oc2cc(O)cc(O)c2[C@@H](c2ccc(O)cc2)[C@H]1[C@H]1C(=O)Oc2cc(O)cc(O)c2[C@H]1c1ccc(O)cc1	/	.	/
C[C@H]1CN([C@@H](C)CO)C(=O)Cc2cc(NC(=O)Nc3ccc4c(c3)OCO4)ccc2O[C@@H]1CN(C)Cc1ccc(C(F)(F)F)cc1	71.3	.	.
Cc1cccc(CN(C)C[C@@H]2Oc3ncc(-c4cccc(C(F)(F)F)c4)cc3C(=O)N([C@H](C)CO)C[C@@H]2C)c1	63	.	/
C=CCN(C(C)=O)c1nc(C)c(Br)c(OC)n1	/	.	/
COc1ccc(CN(C)C[C@H]2Oc3ccc(NC(=O)Cc4cn(C)c5ccccc45)cc3CC(=O)N([C@H](C)CO)C[C@H]2C)cc1	.	.	.
COc1ccc(-c2[nH]nc(SC)c2C#N)cc1	/	.	/
C[C@H]1CN([C@@H](C)CO)C(=O)Cc2cc(NC(=O)Nc3ccc(C(F)(F)F)cc3)ccc2O[C@@H]1CN(C)Cc1ccc2c(c1)OCO2	.	.	.
Cc1c(C)c(C)c(CSc2ccccc2N)c(C)c1C	/	.	/
COc1ccc(S(=O)(=O)Nc2ccc3c(c2)CC(=O)N([C@H](C)CO)C[C@H](C)[C@H](CN(C)Cc2ccc(C(=O)Nc4ccccc4N)cc2)O3)cc1	59.2	.	53.0
C[C@@H]1CN([C@@H](C)CO)C(=O)c2cccc(NS(=O)(=O)c3ccc(Cl)cc3)c2O[C@@H]1CN(C)Cc1ccc(-c2ccccc2)cc1	63.1	.	.
Cc1ccc(O)c(C2=Nc3ccccc3N=C(C(F)(F)F)C2)c1	/	.	/
O=C(c1ccc(Br)cc1)C(C(=O)N1CCCCC1)n1ccccc1=O (centres undefined)	/	.	/
Cc1ccccc1-c1nnc(-c2cc(C(C)(C)C)nn2Cc2ccc(F)cc2)o1	/	.	/
C[C@H](CO)N1C[C@H](C)[C@H](CN(C)Cc2ccc(Cl)c(Cl)c2)Oc2c(NC(=O)Nc3ccc(F)cc3)cccc2C1=O	.	.	.
Cc1sc2nc3c4ccccc4c(NCC4CCCO4)nn3c(=O)c2c1C (centres undefined)	/	.	/
SMILES	T cruzi intra	YB-1 expr inh	INS-1E ATP HTS
COc1ccc(NC(=O)Nc2ccc3c(c2)CC(=O)N([C@H](C)CO)C[C@@H](C)[C@@H](CN(C)Cc2ccc(C(=O)Nc4ccccc4N)cc2)O3)cc1	65.6	.	.
Cc1noc(C)c1NC(=O)Nc1ccc2c(c1)C(=O)N([C@H](C)CO)C[C@H](C)[C@H](CN(C)Cc1ccc3c(c1)OCO3)OCCCC[C@@H](C)O2	.	.	.
COc1ccc(NC(=O)Nc2cccc3c2O[C@H](CN(C)Cc2ccc(C(=O)Nc4ccccc4N)cc2)[C@H](C)CN([C@H](C)CO)C3=O)cc1	61	.	.
C[C@H]1CN([C@@H](C)CO)C(=O)Cc2cc(NS(=O)(=O)c3ccc(F)cc3)ccc2O[C@H]1CN(C)Cc1ccc(C(=O)Nc2ccccc2N)cc1	71	.	.
C[C@H](CO)N1C[C@H](C)[C@H](CN(C)Cc2ccc(Cl)c(Cl)c2)Oc2ccc(NC(=O)Nc3cccc4ccccc34)cc2CC1=O	68	.	.
Cc1noc(C)c1S(=O)(=O)Nc1cccc2c1O[C@H](CN(C)Cc1ccc(C(=O)Nc3ccccc3N)cc1)[C@H](C)CN([C@H](C)CO)C2=O	60	.	.
COc1c(C)c(OCC=C(C)C)cc(CO)c1CO	/	.	/
COc1ccc(NC(=O)Nc2ccc3c(c2)CC(=O)N([C@@H](C)CO)C[C@H](C)[C@@H](CN(C)Cc2ccc(C(=O)Nc4ccccc4N)cc2)O3)cc1	62.7	.	.
C[C@@H]1CN([C@H](C)CO)C(=O)c2cccc(NC(=O)c3ccncc3)c2O[C@@H]1CN(C)Cc1ccccc1	.	.	.
COc1ccc(-n2c(=S)[nH]c3cc(C(=O)NC4CCCC(C)C4C)ccc3c2=O)c(OC)c1 (centres undefined)	/	.	/
COc1cc(S(C)=O)ccc1-c1nc2ccncc2[nH]1 (centres undefined)	/	.	/
C[C@H]1CN([C@@H](C)CO)C(=O)c2cccc(NC(=O)c3ccncc3)c2O[C@@H]1CN(C)Cc1ccccc1	81	.	.
C[C@H](CO)N1C[C@H](C)[C@H](CN(C)C)Oc2ncc(-c3ccccc3)cc2C1=O	63	.	/
Cc1c(O)c(-c2ccccc2)c(=O)n(-c2ccccn2)c1-c1ccccc1	/	.	/
CC(C)NC(=O)Nc1ccc2c(c1)CC(=O)N([C@H](C)CO)C[C@@H](C)[C@@H](CN(C)Cc1ccc(C(F)(F)F)cc1)O2	.	.	.
O=c1nc(Nc2ccc(OC(F)(F)F)cc2)oc2ccccc12	/	.	/
COc1ccc(S(=O)(=O)Nc2ccc3c(c2)CC(=O)N([C@H](C)CO)C[C@@H](C)[C@@H](CN(C)Cc2ccc(C(=O)Nc4ccccc4N)cc2)O3)cc1	.	.	.
